Hits are enriched below; roughly 2.5% of the tested compounds scored in any of these assays.
TRPC4 potent: allosteric potentiators of mouse TRPC4 channel; HEK293 TRPC4beta/mu-opioid, DAMGO EC20, Fluo-4 Ca2+ flux; hits give high values; B-score at 10 µM; hit rate 0.42% among 310,000; AID 2227;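 active = B-score of calcium response area above 5 SD of library B-scores, with initial fluorescence ratio within 5 SD of library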
TRPC4 act: TRPC4 (mouse) channel activation; Q9QUQ5; HEK293 TRPC4beta/mu-opioid, Fluo4 calcium fluorescence; hits give high values; B-score at 10 µM; hit rate 0.49% among 310,000; AID 2237;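 active = B-score above 5 SD of library B-scores, and initial fluorescence ratio not above library mean plus 5 SD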;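 also: positive B-score marks a calcium rise read as TRPC4 activation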
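Assay system: HEK293 cells stably co-expressing mouse TRPC4beta and mu-opioid receptor / Timing: Fluo4 dye loading 45 min at room temperature, 110 s recording / Signal: Fluo4 calcium-sensitive dye fluorescence, kinetic, 1 Hz baseline / Read-out: integrated baseline-normalised fluorescence ratio, converted to per-well B score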
TRPC4 block: blocks the mouse TRPC4 cation channel | AID 2247 | HEK293 TRPC4beta/mu-opioid, DAMGO-evoked Fluo4 calcium flux; hits give low values | B-score at 10 µM | Q9QUQ5 | hit rate 0.39% among 300,000;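 active = B-score over 3 SD under the library average, no early fluorescence shift, positive overall ratio signal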
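Assay system – HEK293 line stably carrying TRPC4beta and mu-opioid receptor · Doses – single dose · Detection – Fluo4 calcium-dye fluorescence, kinetic read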
TRPC6 inh: mouse TRPC6 channel inhibition. HEK293-TRPC6, membrane potential dye, ACh-evoked depolarization; hits give low values. B-score at 10 µM. hit rate 1.1% among 310,000. AID 2553;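 active = B-score under library mean minus 3 SD, initial fluorescence not abnormally high, positive integrated signal ratio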;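 also: B-score derived from integrated fluorescence ratio over the kinetic read; more negative B-score means stronger inhibition of depolarization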
Target sequence (Q61143 whole entry, looked up): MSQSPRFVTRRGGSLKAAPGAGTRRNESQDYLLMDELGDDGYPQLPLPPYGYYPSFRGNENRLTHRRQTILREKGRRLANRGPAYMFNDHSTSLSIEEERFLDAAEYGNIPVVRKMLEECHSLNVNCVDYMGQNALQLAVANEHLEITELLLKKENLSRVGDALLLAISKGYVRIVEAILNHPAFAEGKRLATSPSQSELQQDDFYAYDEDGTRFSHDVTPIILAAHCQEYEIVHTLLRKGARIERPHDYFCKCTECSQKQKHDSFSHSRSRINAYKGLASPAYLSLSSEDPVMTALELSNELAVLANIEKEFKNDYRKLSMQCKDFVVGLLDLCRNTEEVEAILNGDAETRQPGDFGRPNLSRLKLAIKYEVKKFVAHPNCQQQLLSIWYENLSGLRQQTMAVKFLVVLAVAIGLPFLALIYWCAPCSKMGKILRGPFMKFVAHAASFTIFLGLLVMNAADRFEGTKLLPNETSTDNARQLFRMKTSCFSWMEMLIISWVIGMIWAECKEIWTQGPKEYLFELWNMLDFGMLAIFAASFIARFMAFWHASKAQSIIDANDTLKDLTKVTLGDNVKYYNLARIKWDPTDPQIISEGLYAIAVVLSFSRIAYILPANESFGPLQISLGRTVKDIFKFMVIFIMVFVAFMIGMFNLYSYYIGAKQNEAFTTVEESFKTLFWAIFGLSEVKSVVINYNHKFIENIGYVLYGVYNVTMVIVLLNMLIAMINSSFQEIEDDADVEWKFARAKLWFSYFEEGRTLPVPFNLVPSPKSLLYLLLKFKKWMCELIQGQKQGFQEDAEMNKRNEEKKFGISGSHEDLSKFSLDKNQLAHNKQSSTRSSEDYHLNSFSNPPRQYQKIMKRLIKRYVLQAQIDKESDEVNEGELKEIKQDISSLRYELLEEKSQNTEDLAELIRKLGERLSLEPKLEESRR
DSG3 Ab inh: inhibitors of pemphigus antibody binding to human desmoglein-3; P32926; DSG3-coupled beads, scFv-anti-DSG3-GFP binding, flow cytometry; hits give low values; binding (percent of control), % at 10 µM; hit rate 0.48% among 310,000;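 active = binding more than 3 SD below its plate's average and above zero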;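 also: hits lower antibody fragment binding to DSG3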
TRPC6 activator: activators of mouse TRPC6 channel; Q61143; HEK293-TRPC6 membrane potential dye fluorescence; hits give high values; B-score at 10 µM; hit rate 0.13% among 310,000; AID 2550;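 active = B-score of the integrated fluorescence ratio above library mean plus 3 SD, and starting fluorescence ratio within library mean plus 5 SD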;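 also: higher score means more depolarization so channel activation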
TRPC4 spec 2: second selectivity test of TRPC6 inhibitors: effect on mouse TRPC4; shares compounds with TRPC6 inh; HEK293 TRPC4/MOR, membrane potential dye fluorescence; channel activated by saturating DAMGO dose; inhibition, % at 10 µM; hit rate 42% among 920; AID 2776;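 active = compounds whose fluorescence signal differed from control wells by over 3 SD, either direction, in both duplicate plates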
TRPC4 spec: tests whether TRPC6 inhibitors also affect mouse TRPC4. AID 2777. hit rate 61% among 920. activity change, negative = inhibition, % at 10 µM. HEK293 TRPC4/mu-opioid, membrane potential fluorescence. shares compounds with TRPC6 inh;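 active = rise or fall in signal beyond 3 SD of buffer-only wells in both replicate plates, either sign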;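 also: integrated kinetic ratio of fluorescence range over baseline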
HEK293 MPD ctr 2-1: second counter-screen for TRPC6 inhibitors: parental HEK293 cells; signal change vs control, % at 10 µM; shares compounds with TRPC6 inh; AID 2779; parental HEK293 membrane potential dye fluorescence; maximal acetylcholine challenge after compound addition; hit rate 31% among 920;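 active = membrane potential signal moving either way by over 3 SD of the maximum-effect control, in both duplicate plates, meaning non-specific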
HEK293 MPD ctr-1: checks TRPC6 inhibitor effects in parental HEK293 cells; shares compounds with TRPC6 inh; parental HEK293 membrane potential dye fluorescence; membrane potential signal change, % at 10 µM; hit rate 60% among 920; AID 2780;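 active = membrane potential signal shifting up or down by more than 3 SD of buffer-only wells, on both duplicate plates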
HEK293 MPD ctr-2: checks TRPC6 modulator effects in parental HEK293 cells | membrane potential signal change, % at 10 µM | hit rate 51% among 2,400 | AID 488924 | shares compounds with TRPC6 inh | membrane potential dye fluorescence;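 active = membrane potential signal moves up or down beyond 5 SD from buffer-only wells, on both duplicate plates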
HEK293 MPD ctr 2-2: second check of TRPC6 modulator effects in parental HEK293 cells; membrane potential dye fluorescence; after compound, maximal acetylcholine stimulation; AID 488926; inhibition, % at 10 µM; shares compounds with TRPC6 inh; hit rate 14% among 2,400;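 active = membrane potential signal drops by more than 5 SD from the mean control signal, in both duplicate plates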
TRPC4/MOR mod: selectivity of TRPC6 modulators against mouse TRPC4; shares compounds with TRPC6 inh; hit rate 69% among 2,400; HEK293 TRPC4/mu-opioid, membrane potential fluorescence; percent change from control (negative = decrease, positive = increase), % at 10 µM;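 active = membrane potential signal moved up or down beyond 5 SD of buffer control wells, in both duplicate plates, actives on both sides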
TRPC4/MOR inh 2: second selectivity test of TRPC6 modulators against mouse TRPC4; HEK293 TRPC4/mu-opioid, membrane potential dye fluorescence; stimulated with maximal-effect DAMGO; shares compounds with TRPC6 inh; inhibition, % at 10 µM; hit rate 55% among 2,400;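 active = drop in membrane potential signal beyond 5 SD of the control wells in both duplicate plates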;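 also: TRPC4 counter screen for TRPC6 hits run under conditions tuned for TRPC6 not TRPC4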
TRPC6 block conf: confirmation of mouse TRPC6 inhibitors | shares compounds with TRPC6 inh | HEK293-TRPC6, membrane potential dye, ACh-evoked depolarization | inhibition, % at 10 µM | hit rate 43% among 3,300;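 active = fluorescence ratio falls more than 5 SD below the full-stimulation control mean, in both duplicate runs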;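 also: integrated fluorescence ratio of peak minus minimum over baseline after agonist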
TRPC6 act confirm: confirmation of mouse TRPC6 activators. shares compounds with TRPC6 inh. HEK293-TRPC6 membrane potential dye fluorescence, FDSS. activation, % at 10 µM. hit rate 11% among 2,800;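 active = ratio signal rise beyond 5 SD above unstimulated control wells' mean, seen in both duplicate runs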
Numbers stand for hits; – = inactive; · = no result shown; + = active, no number.

SMILES	TRPC4 potent	TRPC4 act	TRPC4 block	TRPC6 inh	DSG3 Ab inh	TRPC6 activator	HEK293 MPD ctr-2	HEK293 MPD ctr 2-2	TRPC4/MOR mod	TRPC4/MOR inh 2	TRPC6 block conf	TRPC6 act confirm	others
CCOC(=O)c1ccc2c(c1)nc(-c1ccccn1)n2CC	–	–	–	-5.5	–	–	–	–	–	–	–	–
CN(Cc1nc(Cc2ccccc2F)no1)Cc1cccc2ncccc12	–	–	–	–	–	–	·	·	·	·	·	·
O=C1CSC(c2ccc([N+](=O)[O-])cc2)N1c1ccc(O)cc1 (configuration not stated)	–	–	–	–	–	–	·	·	·	·	·	·
CSC[C@H]1CN(c2ccccc2)C(=O)[C@@H]1CC(=O)Nc1ccccc1	·	·	·	·	–	·	·	·	·	·	·	·
COc1cc(N/C(N)=N/c2nc(C)cc(C)n2)c(OC)cc1Cl	–	–	–	-8.2	–	–	·	·	·	·	90%	–	TRPC4 spec 2=–;TRPC4 spec=-11%;HEK293 MPD ctr 2-1=–;HEK293 MPD ctr-1=-170%
Cn1cc(CN(CCCN2CCOCC2)C(=S)Nc2cccc(Cl)c2)c2ccccc21	–	–	–	-6.8	–	–	·	·	·	·	–	–	TRPC4 spec 2=–;TRPC4 spec=–;HEK293 MPD ctr 2-1=258%;HEK293 MPD ctr-1=–
O=C(CC(c1ccccc1)c1cc(Cl)ccc1O)N1CCCC1 (configuration not stated)	–	–	–	–	–	–	·	·	·	·	·	·
COc1ccc(-c2cn(-c3ccc(C)cc3C)c(=O)[nH]2)cc1OC	–	–	–	–	–	–	·	·	·	·	·	·
CCN(CC)CCN1C(=O)c2cccc3cc(N)cc(c23)C1=O	–	–	–	-5.55	–	–	531.0%	–	-32.0%	61.0%	48.5%	–
CCN(CC)CCNc1nc2cc(OC)c(OC)cc2c2nc(-c3ccccc3)nn12	–	–	–	-12	–	–	·	·	·	·	76%	–	TRPC4 spec 2=38%;TRPC4 spec=-33%;HEK293 MPD ctr 2-1=32%;HEK293 MPD ctr-1=-384%
O=C(CN1C(=O)NC2(CCCCCC2)C1=O)NCCc1ccc(F)cc1	·	·	·	·	–	·	·	·	·	·	·	·
Cc1nc(N)nc(N)c1CCCc1ccc(Cl)c(Cl)c1	–	–	–	-5.7	–	–	–	–	–	50%	40%	–
O=C1C=C(NNC(=O)c2ccccc2Br)CCC1	–	–	–	–	–	–	·	·	·	·	·	·
Cc1cc(C)n2nc(C(=O)OCC(=O)N3C(C)CCCC3C)nc2n1 (configuration not stated)	–	–	–	–	–	–	·	·	·	·	·	·
CC(C)(C)OC(=O)NC(Cc1ccccc1)C(=O)O (configuration not stated)	–	–	–	–	–	–	·	·	·	·	·	·
O=C(NCC1CCCO1)c1c(O)c2ccccc2[nH]c1=O (configuration not stated)	–	–	–	–	–	–	·	·	·	·	·	·
CCOC(=O)C1CCN(C(=O)C(C)c2ccc([N+](=O)[O-])cc2)CC1 (configuration not stated)	–	–	–	-5.05	–	–	–	–	12.0%	–	–	·
Cc1ccc(S(=O)(=O)N(C)C[C@@H]2Oc3ccc(NC(=O)Nc4cccc5ccccc45)cc3C(=O)N([C@H](C)CO)C[C@H]2C)cc1	·	·	·	·	–	·	·	·	·	·	·	·
Cc1nn(-c2cc(C)c3ccccc3n2)c2c1CCC2	–	–	–	-5.4	–	–	–	–	–	–	–	–
O=C(Nc1nc2ccccc2n1CCN1CCCCC1)c1ccco1	–	–	–	-7.89	–	–	·	·	·	·	–	–	TRPC4 spec 2=48.0%;TRPC4 spec=-17.8%;HEK293 MPD ctr 2-1=–;HEK293 MPD ctr-1=-264.5%
Fc1ccc(NC(=S)NNc2ncc(C(F)(F)F)cc2Cl)c(F)c1	–	–	–	-6.5	–	–	120%	–	20%	–	50%	·
Cc1cc(-c2ccccc2)nc(N2CCN(c3ccccn3)CC2)n1	–	–	–	–	–	–	·	·	·	·	·	·
CCOC(CNC(=O)Cn1nc(C)c2ccccc21)OCC	–	–	–	–	–	–	·	·	·	·	·	·
O=C(Cc1ccccc1)c1c[nH]c(C(=O)NCCCN2CCOCC2)c1	–	–	–	–	–	–	·	·	·	·	·	·
Cc1csc2cc(-c3cccc([N+](=O)[O-])c3)c(-c3cccc([N+](=O)[O-])c3)c[n+]12	–	–	–	-6.1	–	–	-310%	66%	-52%	55%	69%	–
SMILES	TRPC4 potent	TRPC4 act	TRPC4 block	TRPC6 inh	DSG3 Ab inh	TRPC6 activator	HEK293 MPD ctr-2	HEK293 MPD ctr 2-2	TRPC4/MOR mod	TRPC4/MOR inh 2	TRPC6 block conf	TRPC6 act confirm	others
O=C(NC(Nc1nc2ccc([N+](=O)[O-])cc2s1)(C(F)(F)F)C(F)(F)F)c1cccnc1	–	–	–	-8.2	–	15	388%	93%	92%	60%	77%	88%
C/C(=N\NC(=O)c1nnn(-c2nonc2N)c1CSc1ccc(C)cc1)c1cccs1	·	·	·	·	–	·	·	·	·	·	·	·
CC(C)(C)n1nnnc1C(c1cc2cc3c(cc2[nH]c1=O)OCCO3)N1CCSCC1 (configuration not stated)	–	–	–	-5.17	–	–	–	–	–	–	52.5%	·
Cc1ccc(C)c(NS(=O)(=O)c2c(C)nn(C)c2C)c1	–	–	–	–	–	–	·	·	·	·	·	·
CCN(CCN(C)C)C(=O)c1ccc2c(c1NCCO)C(=O)c1ccccc1C2=O	–	–	–	-5.9	–	–	-168%	–	-34%	49%	45%	–
Cc1nc(N2CCN(C(=O)c3cccs3)CC2)c2c3c(sc2n1)CCCC3	–	–	–	–	–	–	·	·	·	·	·	·
CCCCN(CC)CCNC(=O)C1CCN(S(=O)(=O)c2cccc3nsnc23)CC1	–	–	–	–	–	–	·	·	·	·	·	·
CC1CC(C)(C)NC(=S)N1CCC(=O)NCCc1ccc(Cl)cc1 (configuration not stated)	–	–	–	–	–	–	·	·	·	·	·	·

Source: PubChem BioAssay (several laboratories)
